Measured values published in article PMC10975593 (ACS Omega, 2024).
Where two headings read alike, the source gives them in different places.

Tests used:
MALME-3M = assay: NCI 60-cell line screen; assay type: cell-based, human; conditions: for GI50 / IC50 / CC50: Homo sapiens, Malme-3M; for CC50: read-out: LC50; for TGI: MALME-3M, melanoma
CAKI-1 = assay: NCI 60-cell line screen; assay type: cell-based, human; conditions: for TGI: CAKI-1, renal cancer; for GI50 / IC50 / CC50: Homo sapiens; for GI50 / IC50: CAKI-1; for CC50: CAKI-1, read-out: LC50
A549 cancer cell line = assay: MTT assay; assay type: cell-based; conditions: Homo sapiens, A549, 72 h; for inhibition at 100 µM: read-out: experimental % of inhibition on A549 cancer cell line
Method in brief: (§1)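 A549 in DMEM and MCF-7 in RPMI, each with 10% heat-inactivated FBS, 1% penicillin/streptomycin and 2 mmol/L glutamine at 37 °C, 5% CO2. Seeded at 2000 (A549) or 10,000 (MCF-7) cells/well and attached 24 h. Then 72 h with test compound at varying concentrations. MTT (5 mg/mL stock) added for 4 h at 37 °C, formazan dissolved in DMSO, absorbance read at 450/540 nm. Triplicates in three separate experiments.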

NCI-H322M = assay: NCI 60-cell line screen; assay type: cell-based, human; conditions: for GI50 / IC50 / CC50: Homo sapiens; for CC50: read-out: LC50; for TGI: non-small cell lung cancer
SK-OV-3 = assay: NCI 60-cell line screen; assay type: cell-based, human; conditions: for GI50 / IC50 / CC50: Homo sapiens; for GI50 / IC50: SK-OV-3; for CC50: SK-OV-3, read-out: LC50; for TGI: SK-OV-3, ovarian cancer
Method in brief: (§2)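 Test compounds were submitted to the National Cancer Institute and run under NCI's standard 60-cell-line protocols. Read-outs were taken from percent-growth versus log-concentration curves.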

Fibro cell line = assay: % inhibition on normal cell line; assay type: cell-based; conditions: for inhibition at 10 µM: read-out: %inhibition at 10 μM; for inhibition at 100 µM: read-out: %inhibition at 100 μM
MDA-MB-231/ATCC = assay: NCI 60-cell line screen; assay type: cell-based, human; conditions: for GI50 / IC50 / CC50: Homo sapiens; for GI50 / IC50: MDA-MB-231; for CC50: MDA-MB-231, read-out: LC50; for TGI: MDA-MB-231/ATCC, breast cancer
OVCAR-8 = assay: NCI 60-cell line screen; assay type: cell-based, human; conditions: for GI50 / IC50 / CC50: Homo sapiens; for GI50 / IC50: OVCAR-8; for CC50: OVCAR-8, read-out: LC50; for TGI: OVCAR-8, ovarian cancer
Method in brief: as §2

NCI-H226 = assay: NCI 60-cell line screen; assay type: cell-based, human; conditions: for GI50 / IC50 / CC50: Homo sapiens; for GI50 / IC50: NCI-H226; for CC50: NCI-H226, read-out: LC50; for TGI: NCI-H226, non-small cell lung cancer
OVCAR-3 = assay: NCI 60-cell line screen; assay type: cell-based, human; conditions: for GI50 / IC50 / CC50: Homo sapiens; for GI50 / IC50: OVCAR-3; for CC50: OVCAR-3, read-out: LC50; for TGI: OVCAR-3, ovarian cancer
HOP-92 = assay: NCI 60-cell line screen; assay type: cell-based, human; conditions: for TGI: HOP-92, non-small cell lung cancer; for GI50 / IC50 / CC50: Homo sapiens; for GI50 / IC50: HOP-92; for CC50: HOP-92, read-out: LC50
SK-MEL-28 = assay: NCI 60-cell line screen; assay type: cell-based, human; conditions: for GI50 / IC50 / CC50: Homo sapiens; for GI50 / IC50: SK-MEL-28; for CC50: SK-MEL-28, read-out: LC50; for TGI: SK-MEL-28, melanoma
Method in brief: as §2

IGROV1 = assay: NCI 60-cell line screen; assay type: cell-based, human; conditions: for GI50 / IC50 / CC50: Homo sapiens; for GI50 / IC50: IGROV-1; for CC50: IGROV-1, read-out: LC50; for TGI: IGROV1, ovarian cancer
786-0 = assay: NCI 60-cell line screen; assay type: cell-based, human; conditions: for TGI: 786-0, renal cancer; for GI50 / IC50 / CC50: Homo sapiens; for GI50 / IC50: 786-0; for CC50: 786-0, read-out: LC50
NCI-H522 = assay: NCI 60-cell line screen; assay type: cell-based, human; conditions: for GI50 / IC50 / CC50: Homo sapiens; for GI50 / IC50: NCI-H522; for CC50: NCI-H522, read-out: LC50; for TGI: NCI-H522, non-small cell lung cancer
PKN2 (PRK2) = PKN2 (PRK2) (Homo sapiens, UniProt Q16513); assay: Kinase selectivity for OMS14; assay type: biochemical
PKN2 (PRK2), sequence (Q16513 whole entry): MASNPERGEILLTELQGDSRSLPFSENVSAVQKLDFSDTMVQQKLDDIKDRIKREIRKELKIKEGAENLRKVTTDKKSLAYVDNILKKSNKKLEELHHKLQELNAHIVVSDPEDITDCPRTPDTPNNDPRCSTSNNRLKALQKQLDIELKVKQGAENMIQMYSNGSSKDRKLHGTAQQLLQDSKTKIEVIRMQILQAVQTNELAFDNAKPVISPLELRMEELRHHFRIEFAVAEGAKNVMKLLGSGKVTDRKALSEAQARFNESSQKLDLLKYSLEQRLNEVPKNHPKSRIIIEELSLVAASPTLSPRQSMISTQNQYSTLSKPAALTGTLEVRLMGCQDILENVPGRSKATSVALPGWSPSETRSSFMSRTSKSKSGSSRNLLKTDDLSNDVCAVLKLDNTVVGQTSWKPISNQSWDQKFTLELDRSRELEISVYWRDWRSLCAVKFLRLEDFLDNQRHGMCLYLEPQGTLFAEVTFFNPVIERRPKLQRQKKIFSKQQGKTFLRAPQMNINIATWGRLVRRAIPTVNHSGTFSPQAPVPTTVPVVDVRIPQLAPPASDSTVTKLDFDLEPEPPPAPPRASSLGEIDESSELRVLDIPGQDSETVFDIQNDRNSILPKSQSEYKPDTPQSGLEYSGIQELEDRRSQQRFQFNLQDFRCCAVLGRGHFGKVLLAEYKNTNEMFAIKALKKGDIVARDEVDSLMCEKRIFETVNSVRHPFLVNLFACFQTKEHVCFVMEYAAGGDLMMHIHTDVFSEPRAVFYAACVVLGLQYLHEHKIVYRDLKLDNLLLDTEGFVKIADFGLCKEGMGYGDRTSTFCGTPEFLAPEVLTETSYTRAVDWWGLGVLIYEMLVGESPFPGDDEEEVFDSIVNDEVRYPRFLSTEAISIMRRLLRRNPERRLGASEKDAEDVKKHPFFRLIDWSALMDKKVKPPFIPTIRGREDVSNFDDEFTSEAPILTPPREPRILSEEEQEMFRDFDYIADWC

[1] = molecular target: PIK3CA E542 K/PIK3R1 (p110 α E542 K/p85 α) (Homo sapiens, UniProt P42336, E542K); assay: Kinase selectivity for OMS14; assay type: biochemical
PIK3CA E542 K/PIK3R1 (p110 α E542 K/p85 α), sequence (P42336 whole entry E542K): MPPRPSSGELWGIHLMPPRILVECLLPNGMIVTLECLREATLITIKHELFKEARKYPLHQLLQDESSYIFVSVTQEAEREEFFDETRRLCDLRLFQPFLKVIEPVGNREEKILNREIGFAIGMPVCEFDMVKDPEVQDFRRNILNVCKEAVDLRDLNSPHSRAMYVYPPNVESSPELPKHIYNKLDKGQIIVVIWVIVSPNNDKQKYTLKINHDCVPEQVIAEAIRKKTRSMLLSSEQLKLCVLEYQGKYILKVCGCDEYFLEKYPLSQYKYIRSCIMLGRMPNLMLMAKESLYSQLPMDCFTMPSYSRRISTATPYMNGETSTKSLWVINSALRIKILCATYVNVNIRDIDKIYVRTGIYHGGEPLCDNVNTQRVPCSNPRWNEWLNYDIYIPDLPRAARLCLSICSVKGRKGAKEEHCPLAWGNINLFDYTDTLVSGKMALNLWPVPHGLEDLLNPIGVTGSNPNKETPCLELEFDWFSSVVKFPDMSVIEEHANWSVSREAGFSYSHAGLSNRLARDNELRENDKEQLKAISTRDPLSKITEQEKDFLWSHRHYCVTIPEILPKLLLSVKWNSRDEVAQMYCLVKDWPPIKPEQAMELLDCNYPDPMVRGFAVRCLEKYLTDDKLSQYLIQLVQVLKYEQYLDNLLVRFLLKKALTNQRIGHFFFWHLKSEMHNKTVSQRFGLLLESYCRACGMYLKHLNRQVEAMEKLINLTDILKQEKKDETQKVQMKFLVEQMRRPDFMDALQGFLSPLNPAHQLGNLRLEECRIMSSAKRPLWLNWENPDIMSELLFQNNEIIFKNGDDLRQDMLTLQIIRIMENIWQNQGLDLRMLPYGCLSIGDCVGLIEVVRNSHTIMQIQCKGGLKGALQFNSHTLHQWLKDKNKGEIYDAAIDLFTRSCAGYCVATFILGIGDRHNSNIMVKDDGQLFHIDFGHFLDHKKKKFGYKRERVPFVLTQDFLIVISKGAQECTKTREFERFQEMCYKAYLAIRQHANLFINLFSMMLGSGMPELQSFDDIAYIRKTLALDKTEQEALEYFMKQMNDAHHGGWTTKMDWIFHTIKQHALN
PIK3CA E542 K/PIK3R1 (p110 α E542 K/p85 α), sequence (P27986 whole entry partner): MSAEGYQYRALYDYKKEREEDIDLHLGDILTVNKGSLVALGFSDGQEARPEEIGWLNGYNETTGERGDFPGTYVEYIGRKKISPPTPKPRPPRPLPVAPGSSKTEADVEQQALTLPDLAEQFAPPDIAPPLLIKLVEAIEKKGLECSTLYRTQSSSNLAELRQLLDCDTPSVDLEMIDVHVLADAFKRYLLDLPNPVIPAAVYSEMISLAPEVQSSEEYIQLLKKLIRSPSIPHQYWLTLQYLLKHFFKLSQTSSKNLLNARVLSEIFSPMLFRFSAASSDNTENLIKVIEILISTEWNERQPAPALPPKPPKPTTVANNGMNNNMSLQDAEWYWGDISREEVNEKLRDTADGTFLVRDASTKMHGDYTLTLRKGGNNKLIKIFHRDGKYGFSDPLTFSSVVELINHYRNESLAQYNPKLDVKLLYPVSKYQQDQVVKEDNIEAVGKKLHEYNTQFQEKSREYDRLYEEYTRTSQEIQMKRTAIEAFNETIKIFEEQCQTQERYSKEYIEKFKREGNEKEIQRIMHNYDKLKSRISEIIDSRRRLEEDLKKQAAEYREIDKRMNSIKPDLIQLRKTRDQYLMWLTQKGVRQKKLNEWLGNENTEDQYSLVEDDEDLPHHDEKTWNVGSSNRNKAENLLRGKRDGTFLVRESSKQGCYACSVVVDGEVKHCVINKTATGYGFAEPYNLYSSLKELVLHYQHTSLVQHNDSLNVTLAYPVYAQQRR

[2] = molecular target: PIK3CD/PIK3R1 (p110 δ/p85 α) (Homo sapiens, UniProt O00329); assay: Kinase selectivity for OMS14; assay type: biochemical
PIK3CD/PIK3R1 (p110 δ/p85 α), sequence (O00329 whole entry): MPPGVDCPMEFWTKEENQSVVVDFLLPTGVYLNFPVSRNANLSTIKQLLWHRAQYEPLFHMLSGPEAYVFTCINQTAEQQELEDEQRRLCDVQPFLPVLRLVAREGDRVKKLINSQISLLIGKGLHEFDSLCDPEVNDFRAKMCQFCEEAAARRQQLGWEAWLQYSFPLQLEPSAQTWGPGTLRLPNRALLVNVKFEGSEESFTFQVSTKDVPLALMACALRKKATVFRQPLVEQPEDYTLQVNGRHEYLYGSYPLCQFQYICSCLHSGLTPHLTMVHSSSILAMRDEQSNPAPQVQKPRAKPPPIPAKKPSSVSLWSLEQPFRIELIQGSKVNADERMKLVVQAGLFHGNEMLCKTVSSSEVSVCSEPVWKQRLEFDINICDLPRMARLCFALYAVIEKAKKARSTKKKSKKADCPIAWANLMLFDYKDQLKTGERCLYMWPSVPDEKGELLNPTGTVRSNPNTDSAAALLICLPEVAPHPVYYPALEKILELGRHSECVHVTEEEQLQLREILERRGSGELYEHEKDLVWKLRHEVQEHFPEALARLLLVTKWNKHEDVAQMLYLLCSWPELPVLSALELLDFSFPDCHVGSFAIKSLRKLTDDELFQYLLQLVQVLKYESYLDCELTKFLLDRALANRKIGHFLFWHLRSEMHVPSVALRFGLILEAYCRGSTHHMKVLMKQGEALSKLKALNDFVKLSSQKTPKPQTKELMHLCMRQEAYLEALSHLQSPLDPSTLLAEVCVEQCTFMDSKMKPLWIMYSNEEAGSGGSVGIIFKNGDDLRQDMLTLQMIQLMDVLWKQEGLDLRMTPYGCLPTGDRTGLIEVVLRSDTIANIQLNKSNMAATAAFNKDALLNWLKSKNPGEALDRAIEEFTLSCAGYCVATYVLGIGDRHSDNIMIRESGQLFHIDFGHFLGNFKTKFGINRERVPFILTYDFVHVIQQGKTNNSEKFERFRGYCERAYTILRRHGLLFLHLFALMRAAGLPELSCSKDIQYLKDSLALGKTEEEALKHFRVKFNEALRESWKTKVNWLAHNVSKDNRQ
PIK3CD/PIK3R1 (p110 δ/p85 α), sequence (P27986 whole entry partner): as the sequence (P27986 whole entry partner) above

AKT3 (PKB γ) = AKT3 (PKB γ) (Homo sapiens, UniProt Q9Y243); assay: Kinase selectivity for OMS14; assay type: biochemical
AKT3 (PKB γ), sequence (Q9Y243 whole entry): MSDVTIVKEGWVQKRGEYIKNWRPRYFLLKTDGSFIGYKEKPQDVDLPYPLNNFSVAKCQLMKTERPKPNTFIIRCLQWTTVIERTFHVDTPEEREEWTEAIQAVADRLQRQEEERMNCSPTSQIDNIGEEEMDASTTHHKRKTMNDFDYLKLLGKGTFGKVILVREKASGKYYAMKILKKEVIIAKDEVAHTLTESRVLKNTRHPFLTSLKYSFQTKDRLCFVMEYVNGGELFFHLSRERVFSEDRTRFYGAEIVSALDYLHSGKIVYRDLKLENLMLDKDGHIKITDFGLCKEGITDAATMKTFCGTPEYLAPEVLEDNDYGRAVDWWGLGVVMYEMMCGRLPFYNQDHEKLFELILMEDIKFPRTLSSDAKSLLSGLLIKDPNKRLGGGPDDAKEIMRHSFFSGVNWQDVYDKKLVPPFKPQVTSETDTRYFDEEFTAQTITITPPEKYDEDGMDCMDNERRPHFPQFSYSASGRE

MCF-7 cancer cell line = assay: MTT assay; assay type: cell-based; conditions: Homo sapiens, MCF7, 72 h
Method in brief: as §1

[3] = read-out: % of inhibition (mean)
[4] = read-out: % of inhibition, point 1
[5] = read-out: % of inhibition, point 2

## O=C(CNc1ccc([N+](=O)[O-])cc1)Nc1nc2ccccc2s1 [OMS5, N-(1,3-benzothiazol-2-yl)-2-(4-nitroanilino)acetamide]
MALME-3M
  GI50: 1.1 µM
  IC50: 2.1 µM
  CC50: 5 µM
  TGI: 2.3 µM
CAKI-1
  TGI: 9.5 µM
  GI50: 0.4 µM
  IC50: 0.9 µM
  CC50: 32.4 µM
A549 cancer cell line
  IC50: 61 µM
  inhibition at 100 µM: 64.2%
NCI-H322M
  GI50: 1.1 µM
  IC50: 2.5 µM
  CC50: 28.8 µM
  TGI: 4.1 µM
SK-OV-3
  GI50: 1.3 µM
  IC50: 5.2 µM
  CC50: > 100 µM
  TGI: 6.8 µM
Fibro cell line
  inhibition at 10 µM: 57.9%
  inhibition at 100 µM: 67.1%
MDA-MB-231/ATCC
  GI50: 1 µM
  IC50: 2.3 µM
  CC50: 8.3 µM
  TGI: 2.9 µM
OVCAR-8
  GI50: 0.6 µM
  IC50: 0.9 µM
  CC50: > 100 µM
  TGI: 22 µM
NCI-H226
  GI50: 0.6 µM
  IC50: 3 µM
  CC50: > 100 µM
  TGI: 4.9 µM
OVCAR-3
  GI50: 1.9 µM
  IC50: 4 µM
  CC50: > 100 µM
  TGI: 9.1 µM
HOP-92
  TGI: 10 µM
  GI50: 2.3 µM
  IC50: 12 µM
  CC50: 63.1 µM
SK-MEL-28
  GI50: 1.6 µM
  IC50: 3 µM
  CC50: 6.9 µM
  TGI: 3.3 µM
IGROV1
  GI50: 0.8 µM
  IC50: 1.8 µM
  CC50: > 100 µM
  TGI: 12 µM
786-0
  TGI: 12 µM
  GI50: 0.5 µM
  IC50: 0.9 µM
  CC50: 43.7 µM
NCI-H522
  GI50: 0.7 µM
  IC50: 2.1 µM
  CC50: 6.3 µM
  TGI: 2.3 µM

## O=C(CN1CCN(CC(=O)Nc2nc3ccccc3s2)CC1)Nc1ccc([N+](=O)[O-])cc1 [OMS14, N-(benzo[d]thiazol-2-yl)-2-(4-(2-((4-nitrophenyl)amino)-2-oxoethyl)piperazin-1-yl)acetamide]
MALME-3M
  GI50: 3 µM
  IC50: 6.6 µM
  CC50: 35.5 µM
  TGI: 9.3 µM
CAKI-1
  TGI: 3.6 µM
  GI50: 0.9 µM
  IC50: 2 µM
  CC50: 16.2 µM
PKN2 (PRK2); [3]
  inhibition at 100 µM: 10%
PKN2 (PRK2); [4]
  inhibition at 100 µM: 11%
PKN2 (PRK2); [5]
  inhibition at 100 µM: 8%
A549 cancer cell line
  IC50: 26.1 µM
  inhibition at 100 µM: 90.6%
NCI-H322M
  GI50: 1.9 µM
  IC50: 3.7 µM
  CC50: 40.7 µM
  TGI: 5.5 µM
SK-OV-3
  GI50: 2.2 µM
  IC50: 6.6 µM
  CC50: > 100 µM
  TGI: 8.1 µM
Fibro cell line
  inhibition at 10 µM: 49.4%
  inhibition at 100 µM: 70.5%
MDA-MB-231/ATCC
  GI50: 1.9 µM
  IC50: 3.9 µM
  CC50: 18.2 µM
  TGI: 4.7 µM
OVCAR-8
  GI50: 1.4 µM
  IC50: 2.4 µM
  CC50: > 100 µM
  TGI: 4.3 µM
[1]; [3]
  inhibition at 100 µM: 34%
[1]; [4]
  inhibition at 100 µM: 33%
[1]; [5]
  inhibition at 100 µM: 36%
NCI-H226
  GI50: 1.4 µM
  IC50: 3.5 µM
  CC50: > 100 µM
  TGI: 4.2 µM
OVCAR-3
  GI50: 2.3 µM
  IC50: 4.3 µM
  CC50: > 100 µM
  TGI: 6.6 µM
HOP-92
  TGI: 8.3 µM
  GI50: 2.3 µM
  IC50: 9.1 µM
  CC50: 89.1 µM
SK-MEL-28
  GI50: 2.1 µM
  IC50: 4 µM
  CC50: 23.4 µM
  TGI: 6.2 µM
IGROV1
  GI50: 1.9 µM
  IC50: 3.3 µM
  CC50: 47.9 µM
  TGI: 4.6 µM
[2]; [3]
  inhibition at 100 µM: 65%
[2]; [4]
  inhibition at 100 µM: 66%
[2]; [5]
  inhibition at 100 µM: 64%
786-0
  TGI: 11.5 µM
  GI50: 2.1 µM
  IC50: 3.3 µM
  CC50: 43.7 µM
NCI-H522
  GI50: 1.5 µM
  IC50: 3 µM
  CC50: 6.5 µM
  TGI: 3.2 µM
AKT3 (PKB γ); [3]
  inhibition at 100 µM: 28%
AKT3 (PKB γ); [4]
  inhibition at 100 µM: 27%
AKT3 (PKB γ); [5]
  inhibition at 100 µM: 29%
MCF-7 cancer cell line
  IC50: 22.1 µM
